# Bioassay records: PubChem, several laboratories
# This is a sample that favours compounds with a hit; in the whole collection about 2.4% have one here.
# MC4R antagonist: human MC4R antagonism in cAMP assay; 360,000 compounds, 0.48% hits; MC4R-expressing cells, MTII-stimulated cAMP, LANCE TR-FRET; AID 540295; P32245; inhibition, % at 6.5 µM;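 active means inhibition above its plate's cutoff, the mean of tested wells on that plate plus 3 SD, cut at about 29% in these data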;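 further: 0% = Melanotan II alone and 100% = Melanotan II plus saturating MCL0020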
# Target sequence (P32245 whole entry, looked up): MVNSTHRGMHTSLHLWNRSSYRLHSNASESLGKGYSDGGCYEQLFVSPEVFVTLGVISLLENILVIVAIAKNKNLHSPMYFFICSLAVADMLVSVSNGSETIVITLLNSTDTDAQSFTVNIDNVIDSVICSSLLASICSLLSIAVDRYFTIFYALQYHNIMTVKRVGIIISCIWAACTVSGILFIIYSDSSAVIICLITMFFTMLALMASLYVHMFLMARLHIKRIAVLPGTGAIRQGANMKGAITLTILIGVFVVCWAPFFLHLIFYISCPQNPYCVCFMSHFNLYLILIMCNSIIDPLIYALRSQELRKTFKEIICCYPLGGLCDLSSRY
#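 System: U2OS cells stably expressing human melanocortin 4 receptor (MC4R). Reagent: Melanotan II challenge after compound preincubation. Doses: 6.5 µM. Times: 30-min compound, 1-h challenge, 1-h detection, room temperature. Measured by: TR-FRET with Eu-cAMP and labeled anti-cAMP, 671 nm. Replicates: singlicate.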
# MC4R ag barr: human MC4R agonism via beta-arrestin; P32245; U2OS MC4R beta-arrestin complementation, luminescence; percent of melanotan II response, DMSO zero; activation, % at 8.9 µM; 360,000 compounds, 0.98% hits; AID 540308;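 active means activation above a per-plate cutoff, the mean activation of sample wells on that plate plus 3 SD, cut at about 8% in these data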
# H9c2 TAG inh: reduces triacylglycerol accumulation in H9c2 cells; Nile Red lipid (TAG) fluorescence; cells loaded with 200 µM oleic acid; inhibition, % at 12.5 µM; 230,000 compounds, 0.66% hits;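 active means pattern-corrected inhibition of lipid staining of at least 50% with the nuclear-stain viability signal not falling by more than 50%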;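 further: 0% = DMSO wells and 100% = triacsin C control wells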
# NTR1 ag: agonists of human neurotensin receptor NTR1. P30989. NTR1-U2OS beta-arrestin-GFP spot imaging, agonist mode. activation, % at 20 µM. 330,000 compounds, 0.17% hits;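 active means activation at or above 40% of the spot to cytoplasm intensity ratio, with at least 20 cells analyzed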;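 further: 0% = DMSO without peptide and 100% = 100 nM NTR1 peptide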
# TbMetRS inhib: blocks T. brucei methionyl-tRNA synthetase activity | 360,000 compounds, 0.4% hits | AID 624268 | inhibition, % at 11.9 µM | purified T. brucei MetRS, ATP depletion, Kinase-Glo luminescence;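 active means inhibition above a per-plate cutoff of the control wells' mean inhibition plus 3 SD, cut at about 5.5% in these data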;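 further: 0% = DMSO wells median and 100% = median of wells with control inhibitor compound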
#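 technique = Kinase-Glo luminescence, ATP depletion format | system = purified MetRS (methionyl-tRNA synthetase) enzyme from Trypanosoma brucei | timing = 15 min preincubation, 2 h reaction, all 25 °C | evaluation = percent inhibition versus plate control medians | dosing = single dose, 11.9 µM final nominal, 0.9% final DMSO | also added = substrates ATP, L-methionine and bulk Escherichia coli tRNA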
# aDG glyco act: alpha-DG glycosylation activation; Pro5-aDG cells, alpha-DG glycosylation AlphaScreen (IIH6); 0% Pro5, 100% B10-LARGE cell signal; activation, % at 10 µM; 360,000 compounds, 0.22% hits;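 active means activation of at least 8% versus controls, or a plate z-score of at least 8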;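 further: Pro5 are CHO cells carrying HIG-tagged alpha-DG that lacks glycosylation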
# aDG conf: alpha-DG glycosylation activation, confirmation; AID 651671; Pro5-aDG cells, IIH6 AlphaLISA; scaled to LARGE-overexpressing B10 cells as 100%; shares compounds with aDG glyco act; 600 compounds, 17% hits; activation, % at 10 µM (by protocol);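 active means activation of at least 7% in one or more replicates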;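 further: cells exposed to compound for two days before detection; 0% = DMSO-treated Pro5 cells and 100% = DMSO-treated B10-LARGE cells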
# Active calls of the source: *; . = no result shown; ! = not active in a repeat.
SMILES,MC4R antagonist,MC4R ag barr,H9c2 TAG inh,NTR1 ag,TbMetRS inhib,aDG glyco act,aDG conf
COc1ccc(-c2ccc3c(c2)S(=O)(=O)c2cccc(C(=O)NCc4cccc(OC(F)(F)F)c4)c2C3=O)cc1OC,3,4,-83,33,0,18*,1
COc1ccc(N(C)C(=O)c2sc(Cl)nc2C)cc1,17,2,.,2,0,0,.
Nc1sccc1C(=O)N1CCN(c2ccccc2)CC1,.,.,.,.,0,1,.
CCCNc1cc(=S)nc(N)[nH]1,4,-2,3,2,0,0,.
CC(=O)c1c(C)[nH]c(C(=O)OCC(=O)Nc2ccc(Cl)cc2[N+](=O)[O-])c1C,13,-2,.,6,0,8.4*,1
CCNC(=O)/N=C1/NC(=O)C(C(C)C)O1 (configuration not stated),15,-1,-2,-1,2,22*,-1
O=C(N[C@@H]1CCC(=O)N(CC[C@H](Sc2ccc(Br)cc2)c2ccccc2)CC1)OCc1ccccc1,2,1,-7,5,0,9.1*,1
Clc1ccc(-c2nc3c4ccccc4ccn3c2Cc2ccsc2)cc1,.,.,.,.,-1,1,.
CCn1c(=N)n(CC(=O)c2ccc(Cl)c(Cl)c2)c2ccccc21,-12,1,.,4,2,8.0*,9.1*
CCNc1nc(SC(C)C(=O)OC)nc(N2CCOCC2)n1 (configuration not stated),3,0,3,0,0,66*,-1
CC(C)N1CCN(c2ccc(OCC3COC(Cn4cncn4)(c4ccc(Cl)cc4Cl)O3)cc2)CC1 (configuration not stated),-1,2,9,.,0,21*,9.9*
Cc1cccn2c(=O)c(C(=O)NC3CC(C)CC(C)(C)C3)c(O)nc12 (configuration not stated),23,0,18,3,0,3.6*,2
O=C(c1ccc2c(c1)OCO2)N(Cc1cccs1)C1(C(=O)NC2CCCCC2)CCCCC1,21,2,.,.,0,7.4*,0
CCc1ccc(NC(=O)c2ccc(OC)c([N+](=O)[O-])c2)cc1,-4,-2,.,5,1,0,.
CC1(C(=O)NS(=O)(=O)c2cccc(Cl)c2)CCN1C(=O)CCc1cccs1 (configuration not stated),4,-1,13,.,0,0,.
CC(C)(C)OC(=O)Nc1ccccc1-n1nnnc1C(C(=O)c1ccccc1)N1CCN(c2ccccn2)CC1 (configuration not stated),.,.,.,.,0,0,.
CC(C)(C)NC(=O)C(c1ccc(F)cc1)N(Cc1ccco1)C(=O)CCC(=O)Nc1nccs1 (configuration not stated),2,0,.,0,-1,0,.
COc1ccccc1NS(=O)(=O)c1ccc(C(=O)NCCCN2CCOCC2)cc1,-3,1,-5,-3,-1,5.0*,1
O=C(COC(=O)CNC(=O)c1ccccc1)NCc1ccc2c(c1)OCO2,20,-5,-9,-1,1,0,.
Cc1ccn2c(NC3CCCCC3)c(-c3cccc(SC4CCCCC4)c3)nc2c1,8,-1,14,1,0,5.7*!,1
CC(C)(C)S(=O)N1Cc2cc(C(=O)N3CCc4ccccc4C3)nc(-c3cccc(-c4cccnc4)c3)c2[C@@H]1CCO (some centres not stated),.,.,.,.,1,0,.
Cc1cc(C)n(-c2nc(SCCN3CCOCC3)c3c4c(sc3n2)CCCC4)n1,1,2,2,.,-1,2.6*,2
CC(O)(c1ccccc1)c1nc(-c2ccncc2)cs1 (configuration not stated),9,0,-10,.,0,1,.
COC(=O)N/N=C\c1cc2c(cc1Br)OCO2,22,3,-19,2,0,0,.
